ChEMBL document CHEMBL4665656, “Toxicity, bioactivity, release of HS in vivo and pharmaco-kinetics of HS-donors with thiophosphamide structure” (Eur J Med Chem, 2019)
The source made the active and inactive calls. The rule behind the calls is not given here.

How the values were obtained:
[1] = Toxicity in zebra fish assessed as hatching rate at 0.5 uM measured after 120 hpf by microscopic analysis; set-up: species or system Danio rerio; conditions: zebrafish
WI-38 = test: Cytotoxicity in human W138 cells assessed as growth inhibition incubated for 24 hrs by MTT assay; assay type: cell-based; conditions: WI-38, 24 h
Outline: (§1)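 Cells were grown in RPMI 1640 with 10% FBS at 37 °C and 10% CO2, seeded at 6×10^3 cells/well. Exposure was 24 h, with viability by MTT, in triplicate cultures. IC50 was reported as mean ± SD.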

H9c2 [2] = test: Cardioprotective activity against H2O2- induced toxicity in rat H9c2 cells assessed as effect on cell morphology at 50 uM incubated for 8 hrs co-treated with 50 uM H2O2 measured after 24 hrs […]; assay type: functional, cell-based
Outline: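 H9c2 cells in 24-well plates treated with H2O2 (50, 200 or 400 µM) for 8 h plus compound 50 µM, 24 h total. Cells were stained with Giemsa for 30 min and morphology examined by microscopy.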

[3] = Induction of H2S generation assessed as half life at 150 uM incubated at 22 degC and pH 1.2 by fluorescence spectrophotometry; assay type: functional
Outline: (§2)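 Donor at 150 µM final, mixed with 200 µM sulfonyl-azide fluorescent probe in buffer/acetonitrile (1:9) at set pH. Cuvette held in a water bath at 22 °C or 37 °C, with fluorescence read three times at intervals. H2S was quantified from a Na2S standard curve (0–200 µM, probe 200 µM).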

[4] = Drug metabolism in Wistar rat liver homogenate assessed as metabolite 3b retention time incubated for 36 hrs by LC-MS analysis; assay type: ADME, tissue-based; conditions: tissue homogenate
[5] = Toxicity in Wistar rat assessed as congested central venous and hepatic sinuses and swollen hepatocytes at 0.01 mmol/kg, ip administered for 14 days; assay type: organism-based; conditions: in vivo, 336 h, time 14 day
Outline: (§3)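 Wistar rats (6/group) dosed ip daily for 14 days with compound in 10% DMSO; vehicle controls received 10% DMSO. Liver, kidney and spleen were fixed in 4% glutaraldehyde, sectioned, H-E stained and examined microscopically.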

HeLa = test: Cytotoxicity in human HeLa cells assessed as growth inhibition incubated for 24 hrs by MTT assay; assay type: functional, cell-based; outline: as §1
[6] = Induction of H2S generation assessed as Cmax at 150 uM incubated at 22 degC and pH 1.2 by fluorescence spectrophotometry; assay type: functional; outline: as §2
[7] = Acute toxicity in juvenile zebrafish assessed as decrease in locomotor activity measured as swimming distance at 10 uM measured at 144 hpf; set-up: species or system Danio rerio; conditions: in vivo, dose […]
Outline: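 Wild-type AB zebrafish bred at 28 °C on a 14 h/10 h light cycle; normally developing embryos were selected at 4 hpf. Total swimming distance of juveniles was recorded over 5 min under visible light. DMF (1:1000) was the vehicle control, n = 100, three independent experiments, mean ± SD.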

[8] = Toxicity in zebra fish assessed as decrease in hatching rate at <=20 uM measured after 120 hpf by microscopic analysis relative control; set-up: species or system Danio rerio; scale not given: the % may be the effect or the level left; conditions: zebrafish, 5 µM
A549 = test: Cytotoxicity in human A549 cells assessed as growth inhibition incubated for 24 hrs by MTT assay; assay type: functional, cell-based; conditions: A549, 24 h; outline: as §1
HepG2 = test: Cytotoxicity in human HePG2 cells assessed as growth inhibition incubated for 24 hrs by MTT assay; assay type: functional, cell-based; conditions: HepG2, 24 h; outline: as §1
H9c2 [9] = test: Cardioprotective activity against H2O2- induced toxicity in rat H9c2 cells assessed as increase in survival rate at 50 uM incubated for 8 hrs co-treated with 200 uM H2O2 measured after 24 hrs by MTT assay relative to control; assay type: functional
Outline: (§4)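 H9c2 cardiomyocytes injured with H2O2 (50, 200 or 400 µM) for 8 h together with compound (10–100 µM). Survival rate measured against the H2O2 model group. Six independent experiments, mean ± sd.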

[10] = Induction of H2S generation assessed as Cmax at 150 uM incubated at 22 degC and pH 8 by fluorescence spectrophotometry; assay type: functional; outline: as §2
[11] = Toxicity in Wistar rat assessed as effect on hemoglobin level at 0.01 mmol/kg, ip, administered daily for 14 days (reference value: 98 g/l); conditions: in vivo, 336 h, time 14 day
[12] = Induction of H2S generation assessed as half life at 150 uM incubated at 37 degC and pH 1.2 by fluorescence spectrophotometry; assay type: functional; outline: as §2
[13] = Induction of H2S generation assessed as Cmax at 150 uM incubated at 37 degC and pH 1.2 by fluorescence spectrophotometry; assay type: functional; outline: as §2
HT-29 = test: Cytotoxicity in human HT-29 cells assessed as growth inhibition incubated for 24 hrs by MTT assay; assay type: functional, cell-based; conditions: HT-29, 24 h; outline: as §1
[14] = Toxicity in Wistar rat assessed as large and inflamed nucleus in spleen at 0.01 mmol/kg, ip administered for 14 days; assay type: organism-based; conditions: in vivo, 336 h, time 14 day; outline: as §3
MCF7 = test: Cytotoxicity in human MCF-7 cells assessed as growth inhibition incubated for 24 hrs by MTT assay; assay type: functional, cell-based; conditions: MCF7, 24 h; outline: as §1
[15] = Toxicity in Wistar rat assessed as damaged glomeruli, marked gaps and swollen proximal convoluted tubules at 0.01 mmol/kg, ip administered for 14 days; assay type: organism-based; conditions: in vivo, 336 h, time 14 day; outline: as §3
[16] = Cytotoxicity against mouse RAW264.7 cells assessed as cell viability at 20 to 100 microM after 24 hrs by MTT assay; assay type: cell-based; conditions: dose 20-100 µM, read-out: Activity
Outline: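 RAW264.7 macrophages in high-glucose DMEM with 10% heat-inactivated FBS, 37 °C, 5% CO2. LPS 1 µg/mL with or without compound (20 and 100 µM) for 24 h. Then MTT 4 h, formazan dissolved in DMSO, A570, expressed as % of control.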

[17] = Induction of H2S generation assessed as half life at 150 uM incubated at 22 degC and pH 8 by fluorescence spectrophotometry; assay type: functional; outline: as §2
[18] = Induction of H2S generation assessed as half life at 150 uM incubated at 37 degC and pH 8 by fluorescence spectrophotometry; assay type: functional; outline: as §2
[19] = Toxicity in zebra fish embryo assessed as decrease in spontaneous movement at 5 uM measured after 24 hpf by microscopic analysis; set-up: species or system Danio rerio; conditions: zebrafish
Outline: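 Normal AB embryos were exposed to compound or DMF vehicle (1:1000) from 4 to 24 hpf. Ten embryos per group were chosen at random. Spontaneous movement was recorded for 5 min under a stereoscopic dissecting microscope and expressed as frequency per min. Values are mean ±SD of three independent experiments.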

[20] = Induction of H2S generation assessed as Cmax at 150 uM incubated at 37 degC and pH 5 by fluorescence spectrophotometry; assay type: functional; outline: as §2
[21] = Induction of H2S generation assessed as Cmax at 150 uM incubated at 22 degC and pH 7.4 by fluorescence spectrophotometry; assay type: functional; outline: as §2
[22] = Induction of H2S generation assessed as half life at 150 uM incubated at 22 degC and pH 5 by fluorescence spectrophotometry; assay type: functional; outline: as §2
H9c2 [23] = test: Cardioprotective activity against H2O2- induced toxicity in rat H9c2 cells assessed as increase in survival rate at 50 uM incubated for 8 hrs co-treated with 50 uM H2O2 measured after 24 hrs by MTT assay relative to control; assay type: functional; outline: as §4

Structure (SMILES)	Activity [1]	IC50 (WI-38)	Activity (H9c2 [2])	T1/2 [3]	Retention_time [4]	Activity [5]	IC50 (HeLa)	Cmax [6]	Activity [7]	Activity [8]	IC50 (A549)	IC50 (HepG2)	Activity (H9c2 [9])	Cmax [10]	Activity [11]	T1/2 [12]	Cmax [13]	IC50 (HT-29)	Activity [14]	IC50 (MCF7)	other results
S=P1(c2ccccc2)NCCCO1 (stereo not drawn)	Non-Toxic	720 µM	Active	35 min	8.63 min	Toxic	826 µM	25 µM	257 mm	50%	886 µM	629 µM	13.9%	25.6 µM	190 g/L	35.4 min	34.8 µM	1050 µM	Toxic	752 µM	Activity [15]: Toxic; viability at 24 h [16]: 70%; T1/2 [17]: 35.1 min; T1/2 [18]: 34.9 min; Activity [19]: Toxic; Cmax [20]: 35.8 µM; Cmax [21]: 25.1 µM; T1/2 [22]: 34.1 min; Activity (H9c2 [23]): 17.1%
O=C([O-])[C@H](Cc1cc2ccccc2[nH]1)NP([O-])(=S)c1ccccc1.[Li+].[Li+] (stereo partly drawn)	Non-Toxic	724 µM	Active	2.97 min	7.9 min	Toxic	712 µM	118 µM	216 mm	50%	433 µM	315 µM	30.1%	118 µM	168 g/L	1.51 min	124 µM	742 µM	Toxic	838 µM	Activity [15]: Toxic; viability at 24 h [16]: 70%; T1/2 [17]: 8.54 min; T1/2 [18]: 7.85 min; Activity [19]: Toxic; Cmax [20]: 124 µM; Cmax [21]: 117 µM; T1/2 [22]: 3.53 min; Activity (H9c2 [23]): 25.5%
